SENP1 FRET inh: human SENP1 catalytic domain inhibitors, primary screen, biochemical, FRET, uHTS | AID 624204, 2012 | Sentrin-specific protease 1 (Homo sapiens), Q9P0U3 | recombinant SENP1 catalytic domain, CyPet-SUMO1-YPet FRET cleavage | hit rate 0.21% among 360,000 | inhibition, % at 10 µM;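 active = inhibition at least 30% at 10 µM, raw YFP signal under a set limit, fluorescence ratio 0.5 to 1.5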
Target sequence (Q9P0U3 419-644 limits assumed): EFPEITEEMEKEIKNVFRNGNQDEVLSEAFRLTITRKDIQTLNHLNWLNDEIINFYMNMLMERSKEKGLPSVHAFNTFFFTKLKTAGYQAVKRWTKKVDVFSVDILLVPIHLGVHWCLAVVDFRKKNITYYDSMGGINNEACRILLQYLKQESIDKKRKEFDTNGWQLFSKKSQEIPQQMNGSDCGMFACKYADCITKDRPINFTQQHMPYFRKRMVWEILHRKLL
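Compound: 10 µM single point, 0.5% DMSO; Test system: hSENP1 catalytic domain, recombinant; Timing: 50 min reaction at room temperature; Technique: FRET, CFP and YFP emission; Control set: no-enzyme wells low, DMSO-plus-enzyme wells high control.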
FAS TE block: FAS thioesterase domain inhibitors, primary screen, biochemical, fluorescence intensity, uHTS; AID 602261, 2012; recombinant FAS-TE, OMFH fluorogenic substrate, fluorescence endpoint; hit rate 0.67% among 360,000; Fatty acid synthase (Homo sapiens), P49327; inhibition, % at 15 µM;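 active = compounds whose normalised, plate-corrected inhibition of enzyme fluorescence in the single-dose primary screen is 50% or more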
Arrestin-AP2 inh: inhibitors of beta-arrestin/AP2 binding, primary screen, biochemical, GPCR trafficking, flow cytometry. hit rate 0.31% among 340,000. inhibition, % at 10 µM. beta-arrestin 1 C-terminal peptide binding to AP2 beta2-adaptin appendage (human). FITC-arrestin peptide / GST-AP2 beads; AP2 beta2 appendage carries R879A mutation;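 active = inhibition above a set limit, near 3 SD of compounds lacking own fluorescence, cut at about 54% in these data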
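system = GST-tagged AP2 beta2-adaptin appendage (R879A) on 4 µm glutathione beads | reagent = FITC-labelled arrestin peptide probe, 50 nM final | schedule = compound with beads 12 min RT, then probe 1 h RT | signal = HyperCyt-sampled flow cytometry, FL1 channel, ex 488/em 535 nm | read-out = percent response from loss of bead-bound FITC fluorescence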
GASC-1 inh: inhibitors of GASC-1 histone demethylase, primary screen, biochemical, fluorescence, DELFIA europium | Lysine-specific demethylase 4C (Homo sapiens), Q9H3R0 | inhibition, % at 2.35 µM | GST-JMJD2C(1-420) H3K9me3 demethylation | hit rate 0.069% among 330,000 | AID 2099, 2009;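 active = more than half of a compound's replicate wells show inhibition beyond 50%, single wells judged on their own value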;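 note: signal counts dimethyl H3K9 product captured on neutravidin plate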
Target sequence (Q9H3R0 1-420 limits assumed): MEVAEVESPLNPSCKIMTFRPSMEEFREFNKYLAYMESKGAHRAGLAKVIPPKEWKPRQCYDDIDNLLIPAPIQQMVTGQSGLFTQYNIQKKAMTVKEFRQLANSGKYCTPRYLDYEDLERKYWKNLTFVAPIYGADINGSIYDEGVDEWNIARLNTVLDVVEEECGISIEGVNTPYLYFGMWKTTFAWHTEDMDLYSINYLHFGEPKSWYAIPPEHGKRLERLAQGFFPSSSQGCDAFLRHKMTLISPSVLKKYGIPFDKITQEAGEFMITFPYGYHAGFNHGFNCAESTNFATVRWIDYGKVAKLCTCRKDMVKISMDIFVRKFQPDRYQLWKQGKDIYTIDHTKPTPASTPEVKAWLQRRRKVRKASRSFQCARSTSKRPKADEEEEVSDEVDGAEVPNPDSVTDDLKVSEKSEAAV
Arr-AP2 CP1: inhibitors of arrestin peptide binding to AP2, confirmation, biochemical, cherry pick 1, flow cytometry beads; inhibition, % at 10 µM; hit rate 2% among 1,300; GST-AP2 beads, FITC arrestin peptide binding; GST-fused beta2-adaptin appendage, R879A mutant; shares compounds with Arrestin-AP2 inh;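 active = inhibition above a set limit, roughly 3 SD of non-fluorescent compound noise, cut at about 38% in these data; inactive = inhibition at or below that limit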;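 note: loss of bead fluorescence from 50 nM FITC arrestin peptide bound to appendage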
GST-FITC bead: GST-fluorescein capture on glutathione beads, confirmation, artefact control for arrestin-AP2 inhibitor project, biochemical, cherry pick 1, flow cytometry | inhibition, % at 10 µM | hit rate 2% among 1,300 | shares compounds with Arrestin-AP2 inh | GST-fluorescein binding to GSH beads, fluorescence, counter-screen;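 active = inhibition above 50%, about 3 SD of the inhibition seen with non-fluorescent compounds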;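 note: fluorescein maleimide labelled GST captured on 4 micron glutathione beads; higher means more loss of bead fluorescence from quenching or blocked binding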
Large screens that a line does not name were inactive (follow-up assays come after a bar, where shown). In the library only some 1.1% were active in any assay of this set; here they are far more common.

Cc1cnc(C(=O)OCC(=O)N2c3ccccc3CC2C)cn1 (stereo not given)	Arrestin-AP2 inh 55.2 | Arr-AP2 CP1 inactive | GST-FITC bead inactive
O=C(CCC(=O)N1CCCCC1)Nc1ccc(Cl)c(Cl)c1	Arrestin-AP2 inh 85 | Arr-AP2 CP1 inactive | GST-FITC bead inactive
COc1ccc2nc(C)cc(N3CCN(S(=O)(=O)c4ccccc4F)CC3)c2c1	Arrestin-AP2 inh 62.3 | Arr-AP2 CP1 inactive | GST-FITC bead inactive
Cc1c(NC(=O)c2cnc(Cl)c(Cl)c2)c(=O)n(-c2ccccc2)n1C	none
Cc1nn(Cc2ccc(Cl)cc2Cl)c(Cl)c1/C=C/C(=O)OCC(=O)NCC(F)(F)F	Arrestin-AP2 inh 81.4 | Arr-AP2 CP1 inactive | GST-FITC bead inactive
COc1ccc(C(=O)Nc2cc3c(cc2N2CCCCC2)n(C)c(=O)n3C)cc1OC	none (no result: Arrestin-AP2 inh) | Arr-AP2 CP1 inactive
Cc1cccc(NCN2C(=O)C3C4C=CC(C4)C3C2=O)c1 (stereo not given)	none
O=C(O)c1ccc(-c2nc(-c3ccccc3)c(-c3ccccc3)[nH]2)cc1	none
C/C(=N\Nc1cc(N2CCOCC2)nc(C)n1)c1cccc([N+](=O)[O-])c1	none
CCC(=O)NC1=C(Cl)C(=O)C(NC(=O)CC)=C(Cl)C1=O	Arrestin-AP2 inh 65.5 (no result: GASC-1 inh) | Arr-AP2 CP1 60.7 | GST-FITC bead inactive
CNC(=O)COC(=O)Cc1ccc(Cl)cc1	none
CCC(=O)N1CCc2cc(S(=O)(=O)NCCC(=O)NCc3ccccc3Cl)ccc21	none
O=C(NCC1COc2ccccc2O1)c1ccc(NC(=O)C(c2ccccc2)c2ccccc2)cc1 (stereo not given)	Arrestin-AP2 inh 99 | Arr-AP2 CP1 inactive | GST-FITC bead inactive
O=C(CCCn1c(SCc2cccc(F)c2)nc2ccccc2c1=O)NCC1CCCO1 (stereo not given)	none
COc1ccc(/C=C(\NC(=O)c2ccc(OC)cc2)C(=O)NC(CCSC)C(=O)O)cc1 (stereo not given)	none
COc1ccc(N2CCN(C(=O)c3ccc(S(=O)(=O)NCc4ccco4)cc3)CC2)cc1	none | Arr-AP2 CP1 inactive | GST-FITC bead inactive
C[C@@H]1C(c2ccccc2)=NN(c2ccccc2)[C@H]1C(=O)N1CCOC1=O	none (no result: GASC-1 inh)
CC12CCC(=O)N1C(C(=O)OCC(=O)Nc1cccc(Br)c1)CS2 (stereo not given)	none | Arr-AP2 CP1 inactive | GST-FITC bead inactive
c1ccn2cc(-c3ccc4c(c3)OCCO4)nc2c1	Arrestin-AP2 inh 58 | Arr-AP2 CP1 inactive | GST-FITC bead inactive
CCn1c(=O)n(CC(=O)Nc2cccc(OC)c2)c(=O)c2ccccc21	none | Arr-AP2 CP1 inactive | GST-FITC bead inactive
CC(NC(=O)C(=O)NCCN1CCN(C(=O)c2ccc([N+](=O)[O-])cc2)CC1)c1ccccc1 (stereo not given)	none
O=C(Nc1ccon1)c1ccc(N2CCCCC2)c([N+](=O)[O-])c1	none
COc1cccc(OC)c1C(=O)Nc1cc2c(cc1N1CCOCC1)n(C)c(=O)n2C	none | Arr-AP2 CP1 inactive | GST-FITC bead inactive
CCOc1ccccc1CNC(=O)CCCn1ncn2c(cc3occc32)c1=O	Arrestin-AP2 inh 64 | Arr-AP2 CP1 inactive | GST-FITC bead inactive
CC(=O)NCC1CCCN(c2nc3nonc3nc2N(C)Cc2ccccc2)C1 (stereo not given)	Arrestin-AP2 inh 59.3 | Arr-AP2 CP1 inactive | GST-FITC bead inactive
CCN(CC)CCN(Cc1cc2cc3c(cc2[nH]c1=O)OCCO3)C(=O)NC1CCCCC1	none | Arr-AP2 CP1 inactive | GST-FITC bead inactive
O=S(=O)(c1ccc2c(c1)OCCO2)N1CCN(S(=O)(=O)c2ccco2)CC1	none
CCN1CCN(c2nc(Nc3ccc(OC)cc3)nc(N)c2[N+](=O)[O-])CC1	none
Cc1nn(CC(=O)N2CCc3ccccc3C2)c(C)c1[N+](=O)[O-]	none
COc1cc(C#N)c(N=C(SCC#N)N2CCOCC2)cc1OC	Arrestin-AP2 inh 59 | Arr-AP2 CP1 inactive | GST-FITC bead inactive
CCCCN(CC)C(=O)c1cc2cc3ccc(Cl)cc3nc2o1	none
CCN(C(=O)c1cn(C)c(=O)c2cc(OC)c(OC)cc12)c1cc(OC)ccc1OC	none
CCOC(=O)C1=C(COC(=O)Cc2ccc(Cl)cc2)NC(=O)NC1C (stereo not given)	none | Arr-AP2 CP1 inactive | GST-FITC bead inactive
Cn1c(N)c(C(=O)COC(=O)c2ccc(Br)o2)c(=O)n(C)c1=O	none | Arr-AP2 CP1 inactive | GST-FITC bead inactive
Cc1ccc(S(=O)(=O)N2CCCCC2)cc1NC(=O)c1ccc2ccccc2n1	none
Cn1ncc2c(Nc3cccc([N+](=O)[O-])c3)ncnc21	none
CCn1ncc(S(=O)(=O)NCc2ccccc2Cl)c1C	none
CCOc1cc(C(=O)Nc2cc3c(cc2N2CCCC2)n(C)c(=O)n3C)cc(OCC)c1OCC	none | Arr-AP2 CP1 inactive | GST-FITC bead inactive
CCc1nnc(NC(=O)Cc2cc(OC)c(OC)c(OC)c2)s1	Arrestin-AP2 inh 71 | Arr-AP2 CP1 inactive | GST-FITC bead inactive
CN(C)S(=O)(=O)c1ccc(C(=O)NNc2nc(-c3ccccc3)c3cc(Br)ccc3n2)cc1	none
CCCSc1cc(NCCOC(C)=O)c([N+](=O)[O-])c2nonc12	none
CN(C)c1cc2c(cc1NC(=O)c1ccccc1Cl)n(C)c(=O)n2C	none | Arr-AP2 CP1 inactive | GST-FITC bead inactive
Cc1cc(NC(=O)c2ccc(N3CCCC3)c([N+](=O)[O-])c2)no1	Arrestin-AP2 inh 98 | Arr-AP2 CP1 inactive | GST-FITC bead inactive
CN(C(=O)COC(=O)C1CSC2(C)CCC(=O)N12)c1ccccc1 (stereo not given)	none | Arr-AP2 CP1 inactive | GST-FITC bead inactive
COc1ccc2cc3cc(C(=O)N(C)C4CCCCC4)oc3nc2c1	none
Cc1cccc(OC(C)C(=O)Nc2ccc3c(c2)OCCO3)c1 (stereo not given)	none (no result: GASC-1 inh) | Arr-AP2 CP1 inactive | GST-FITC bead inactive
COc1ccc(-c2csc(NC(=S)NC(=O)/C=C/c3ccco3)n2)cc1Br	Arrestin-AP2 inh 88 | Arr-AP2 CP1 inactive | GST-FITC bead inactive
CCN(C[C@H]1N[C@@](Cc2ccccc2)(C(=O)OC)[C@H]2C(=O)N(Cc3ccccc3)C(=O)[C@@H]12)C(=O)Nc1ccc(C)cc1	none (no result: GASC-1 inh)
CCOC(=O)C1=C(COC(=O)Cc2ccc(OC)c(OC)c2)NC(=O)NC1C (stereo not given)	none | Arr-AP2 CP1 inactive | GST-FITC bead inactive
CC1Cc2ccccc2N1C(=O)C(C)n1cc(C(F)(F)F)cc(Cl)c1=O (stereo not given)	Arrestin-AP2 inh 69 | Arr-AP2 CP1 inactive | GST-FITC bead inactive
CCCSc1nc(N2CCOCC2)c2c(c1C#N)CCCC2	none

Screening results from PubChem BioAssay.
